In PubChem BioAssay:
Active and inactive are the calls of the source. Unless noted, no stated cut-off is given here; in the data, active means inhibition above about 30%; inactive means the rest.

Experiments:
[1] = Her2 expression decrease, cell viability multiplex – SKBR3 breast tumor cells, AlphaScreen, ATP viability, primary screen (AID 461;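 active means Her2 level under about 52% in both replicate screens, with viability over 70% of control, limit read from the data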;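 on Her2 level: lower value means less Her2 protein in the cells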;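 on viability: percent of carrier control wells set as 100% viability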); settings: SKBR3 Her2 protein level, 18-24 h, measured here: SKBR3 viability, ATP luminescence, at 10 µM
[2] = molecular target: Receptor tyrosine-protein kinase erbB-2 (Homo sapiens) (UniProt P04626); experiment: as above; settings: 18-24 h, at 10 µM, stronger effect = lower value
Chain of Receptor tyrosine-protein kinase erbB-2 (Homo sapiens) (P04626 whole entry, looked up): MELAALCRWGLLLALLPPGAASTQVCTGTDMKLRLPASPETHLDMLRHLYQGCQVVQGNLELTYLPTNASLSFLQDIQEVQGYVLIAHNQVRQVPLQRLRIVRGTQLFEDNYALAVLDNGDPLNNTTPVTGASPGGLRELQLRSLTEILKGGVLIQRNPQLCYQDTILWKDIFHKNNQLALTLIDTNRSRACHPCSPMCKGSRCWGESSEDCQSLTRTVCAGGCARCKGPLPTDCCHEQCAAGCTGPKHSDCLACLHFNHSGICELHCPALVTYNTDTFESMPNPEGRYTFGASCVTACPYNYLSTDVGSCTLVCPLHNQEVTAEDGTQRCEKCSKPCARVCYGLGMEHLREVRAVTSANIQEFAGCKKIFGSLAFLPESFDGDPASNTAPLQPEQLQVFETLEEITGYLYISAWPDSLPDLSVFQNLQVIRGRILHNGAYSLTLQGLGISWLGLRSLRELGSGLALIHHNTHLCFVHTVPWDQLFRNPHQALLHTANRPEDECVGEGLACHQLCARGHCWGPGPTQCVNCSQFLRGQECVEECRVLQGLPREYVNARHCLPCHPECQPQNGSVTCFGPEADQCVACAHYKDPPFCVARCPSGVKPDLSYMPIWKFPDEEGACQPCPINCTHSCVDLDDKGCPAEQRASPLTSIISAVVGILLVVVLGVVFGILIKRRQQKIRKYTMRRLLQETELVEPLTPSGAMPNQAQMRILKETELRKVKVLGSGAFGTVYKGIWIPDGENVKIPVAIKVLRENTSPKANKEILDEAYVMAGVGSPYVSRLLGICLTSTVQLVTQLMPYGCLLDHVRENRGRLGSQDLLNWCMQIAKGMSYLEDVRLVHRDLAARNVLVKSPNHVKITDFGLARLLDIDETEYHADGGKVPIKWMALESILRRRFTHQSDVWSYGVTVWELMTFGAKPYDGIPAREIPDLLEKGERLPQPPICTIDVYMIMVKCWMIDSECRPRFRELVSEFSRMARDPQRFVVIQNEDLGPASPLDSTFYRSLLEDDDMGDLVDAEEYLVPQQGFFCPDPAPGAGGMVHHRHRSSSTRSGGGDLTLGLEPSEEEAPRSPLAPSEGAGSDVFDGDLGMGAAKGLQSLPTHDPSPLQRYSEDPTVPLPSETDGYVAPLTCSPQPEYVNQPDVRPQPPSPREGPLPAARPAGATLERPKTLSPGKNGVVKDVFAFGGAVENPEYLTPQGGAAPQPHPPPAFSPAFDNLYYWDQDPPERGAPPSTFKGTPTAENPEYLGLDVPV

[3] = reduced viability of SK-BR-3 breast cancer cells – cell-based, 24 h, human, pilot screen (AID 572;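 active means viability at or below 10% of carrier control in both of two separate runs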;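 further: compound exposure lasted between 18 and 24 h rather than exactly 24 h; 100% = carrier-treated control wells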); settings: SK-BR-3 viability, CellTiter-Glo luminescence, at 10 µM, stronger effect = lower value
[4] = HUVEC growth inhibition – cell-based, human, primary screen (AID 575;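 active means viability at or below 30% in both replicate assays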;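 further: 100% = median of untreated cell wells with 0.1% DMSO on each plate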); settings: HUVEC proliferation, CellTiter-Glo luminescence, 72 h; at 10 µM; stronger effect = lower value
Method in brief: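 material = primary HUVEC, no more than 12 passages | input = 1250 cells per well | controls = vehicle and MePR control wells | measured by = CTG luminescence | times = 72 h compound incubation | format = collagen-coated 384-well format | read-out = % viability vs DMSO wells | doses = single 10 µM dose, 0.1% DMSO, from 5x medium stock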

[5] = H69AR cell proliferation blockers – human, duplicate replicates, primary screen (AID 580;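 active means viability at or under a set limit in both replicates, limit being median viability minus 3 SD, cut at about 48% in these data, passing the limit was not always enough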;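 further: 100% = mean luminescence of untreated wells and 0% = no signal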); settings: H69AR lung tumor cells viability, ATP luminescence, 72 h; at 10 µM; stronger effect = lower value
[6] = MRP1 drug-resistance reversers in H69AR cells – cell-based, doxorubicin co-treatment, pilot screen (AID 601;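 active means viability loss from added drug above about 55%, and viability with drug at most 40%, in both replicates, limit read from the data, passing the limit was not always enough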); settings: CellTiter-Glo, 72 h, at 10 µM; for differential viability (reversal): stronger effect = higher value
[7] = yeast transport mutant growth inhibition pilot in 384-well plates, post-Golgi transport modulator project (AID 636; in the data active means inhibition above about 31%); settings: absorbance 615 nm, about 18 h, stronger effect = higher value
[8] = growth suppression of yeast trafficking mutant, preliminary HTS, modulators of trafficking downstream of Golgi apparatus project, 1536-format plate, OD 615 nm (AID 637); settings: yeast transport mutant growth, absorbance 615 nm, 18 h; stronger effect = higher value
[9] = H69AR cells + 2 uM doxorubicin, measured here: viability with 2 uM doxorubicin, stronger effect = lower value
[10] = H69AR cells, compound alone cytotoxicity

Row | Structure (SMILES) | viability [1] [%] | Her2 level [2] | viability [3] | viability [4] | viability [5] | differential viability (reversal) ([6]; H69AR cells + 2 uM doxorubicin) | viability [6, 9] [%] | viability [6, 10] [%] | inhibition [7] | inhibition [8]
1 | Cc1ccccc1NC(=O)C1CC(=O)N(c2ccccc2F)C1 (stereo not given) | 91.5 | 81% (inactive) | 91.5% (inactive) | 102% (inactive) | 100% (inactive) | 18.3% (inactive) | 82.1 | 100 | -8.65% (inactive) | 6.89% (inactive)
2 | Cc1cc(C)c(C#N)c(SCc2[nH]nc3c2C(c2ccccc2)C(C#N)=C(N)O3)n1 (stereo not given) | 93 | 80.5% (inactive) | 93% (inactive) | 85.3% (inactive) | 99.7% (inactive) | 4.6% (inactive) | 95.1 | 99.7 | -5.33% (inactive) | -4.03% (inactive)
3 | Cc1ccc(-c2noc(C3CCCN(C(=O)c4ccc(F)cc4F)C3)n2)cc1 (stereo not given) | 99 | 94% (inactive) | 99% (inactive) | 87.4% (inactive) | 90% (inactive) | 1.88% (inactive) | 88.1 | 90 | -2.16% (inactive) | -9% (inactive)
4 | CCCNc1nc2c(c(=O)n(C)c(=O)n2C)n1Cc1cccc(C)c1 | 87.5 | 85% (inactive) | 87.5% (inactive) | 83.7% (inactive) | 95.6% (inactive) | -5.19% (inactive) | 101 | 95.6 | -4.25% (inactive) | -3.97% (inactive)
5 | O=C(NCCCN1CCOCC1)C1CC(=O)N(CCc2ccccc2)C1 (stereo not given) | 104 | 89% (inactive) | 104% (inactive) | 84.1% (inactive) | 94.8% (inactive) | 7.94% (inactive) | 86.9 | 94.8 | -3.68% (inactive) | -1.29% (inactive)
6 | CC1CCN(C(=O)Cn2c(=O)oc3ccccc32)CC1 | 86.5 | 108% (inactive) | 86.5% (inactive) | 95.1% (inactive) | 90.7% (inactive) | 6.24% (inactive) | 84.5 | 90.7 | 0.53% (inactive) | -6.55% (inactive)
7 | COc1cc(C)nc(OCCNC(=O)COc2ccc(Cl)cc2C)n1 | 96.5 | 100% (inactive) | 96.5% (inactive) | 95.2% (inactive) | 107% (inactive) | 8.69% (inactive) | 98 | 107 | -0.93% (inactive) | 1.64% (inactive)
8 | CC(=O)c1cccc(NC(=O)N2CCCC2C(=O)NCc2ccc(C)cc2)c1 (stereo not given) | 104 | 93.5% (inactive) | 104% (inactive) | 92.5% (inactive) | 95.6% (inactive) | 8.41% (inactive) | 87.1 | 95.6 | -8.92% (inactive) | 8.33% (inactive)
9 | CCCCCc1c(O)nc(SCC(=O)NCC2CCCO2)[nH]c1=O (stereo not given) | 96 | 110% (inactive) | 96% (inactive) | 96.9% (inactive) | 105% (inactive) | 12.2% (inactive) | 93 | 105 | 0% (inactive) | -3.81% (inactive)
10 | CCNC(=O)CC1C(=O)N(c2ccccc2)C(=O)N1Cc1ccc(OC)cc1 (stereo not given) | 94.5 | 100% (inactive) | 94.5% (inactive) | 91.9% (inactive) | 94.8% (inactive) | 5.68% (inactive) | 89.1 | 94.8 | -3.68% (inactive) | -2.91% (inactive)
11 | CCOc1ccccc1Nc1ncnc2ccccc12 | 101 | 81% (inactive) | 101% (inactive) | 78.4% (inactive) | 82% (inactive) | 1.99% (inactive) | 80 | 82 | -1.45% (inactive) | 0.18% (inactive)
12 | CCCC(=O)Nc1cc(C)c(NC(=O)c2ccccn2)cn1 | 90.5 | 92.5% (inactive) | 90.5% (inactive) | 92.2% (inactive) | 99.4% (inactive) | 9.38% (inactive) | 90.1 | 99.4 | -5.06% (inactive) | -0.32% (inactive)
13 | Cc1cc(N2CCC3(CC2)OCCO3)n2nc(C)c(-c3ccc(Cl)cc3)c2n1 | 84.5 | 84% (inactive) | 84.5% (inactive) | 71.9% (inactive) | 90.9% (inactive) | 12.5% (inactive) | 78.4 | 90.9 | -5.68% (inactive) | 2.38% (inactive)
14 | c1ccc2c(c1)sc1nnnn12 | 94.5 | 81% (inactive) | 94.5% (inactive) | 79.9% (inactive) | 86.6% (inactive) | -13.7% (inactive) | 100 | 86.6 | -5.07% (inactive) | 1.97% (inactive)
15 | CC(C)(C)C(=O)Oc1cc(N)n(S(=O)(=O)c2ccccc2)n1 | 93.5 | 101% (inactive) | 93.5% (inactive) | 102% (inactive) | 87.1% (inactive) | 3.59% (inactive) | 83.5 | 87.1 | 0.53% (inactive) | -5.27% (inactive)
16 | O=C(CSC1=NC(=O)C(Cc2ccccc2)C(=O)N1)NC1CCCCC1 (stereo not given) | 100 | 118% (inactive) | 100% (inactive) | 87.8% (inactive) | 91.7% (inactive) | 8.56% (inactive) | 83.2 | 91.7 | -0.53% (inactive) | 23.1% (inactive)

Row | Structure (SMILES) | viability [1] [%] | Her2 level [2] | viability [3] | viability [4] | viability [5] | differential viability (reversal) ([6]; H69AR cells + 2 uM doxorubicin) | viability [6, 9] [%] | viability [6, 10] [%] | inhibition [7] | inhibition [8]
17 | Cn1c(SCc2nnc3n2CCCCC3)nc2ccccc21 | 103 | 98.5% (inactive) | 103% (inactive) | 98.3% (inactive) | 98.2% (inactive) | 4.2% (inactive) | 94 | 98.2 | -6.67% (inactive) | 2.54% (inactive)
18 | CC(C)C1N=C2c3ccccc3N=C(SCc3cc(=O)n4ccccc4n3)N2C1=O (stereo not given) | 89 | 135% (inactive) | 89% (inactive) | 97.6% (inactive) | 80.1% (inactive) | -20.5% (inactive) | 101 | 80.1 | 2.24% (inactive) | -3.67% (inactive)
19 | O=C(O)CCc1ccc(-c2ccc(Br)cc2)n1CC(=O)O | 102 | 102% (inactive) | 102% (inactive) | 91.9% (inactive) | 101% (inactive) | 2.92% (inactive) | 98 | 101 | -0.51% (inactive) | -3.67% (inactive)
20 | COc1cc(CC(=O)Nc2ncc(C)s2)cc(OC)c1OC | 109 | 96% (inactive) | 109% (inactive) | 90.8% (inactive) | 91.5% (inactive) | 2.69% (inactive) | 88.8 | 91.5 | -3.2% (inactive) | 5.74% (inactive)
21 | CCOC(=O)c1ccc2nc(NC(NC(C)=O)(C(=O)OC)C(F)(F)F)sc2c1 (stereo not given) | 98.5 | 88.5% (inactive) | 98.5% (inactive) | 82.8% (inactive) | 98.6% (inactive) | 15% (inactive) | 83.6 | 98.6 | -3.03% (inactive) | -1.82% (inactive)
22 | O=c1c2c3c(sc2nc2sc(C4CC4)nn12)CCCC3 | 110 | 92.5% (inactive) | 110% (inactive) | 82.7% (inactive) | 79.7% (inactive) | -7.56% (inactive) | 87.2 | 79.7 | -0.39% (inactive) | 20.7% (inactive)
23 | CCN1CCCC1CN=Cc1c(O)n(-c2ccccc2)c(=O)c2ccccc12 (stereo not given) | 82 | 106% (inactive) | 82% (inactive) | 96.9% (inactive) | 92.9% (inactive) | -2.08% (inactive) | 95 | 92.9 | -6.89% (inactive) | -2.54% (inactive)
24 | Fc1ccccc1-c1nc(NCCCN2CCOCC2)c2ccccc2n1 | 94 | 107% (inactive) | 94% (inactive) | 85.6% (inactive) | 72.2% (inactive) | -7.69% (inactive) | 79.9 | 72.2 | -0.68% (inactive) | 9.21% (inactive)
25 | C=CCSc1nc(N)c(C(=O)Nc2ccccc2C)cc1C(N)=O | 93 | 121% (inactive) | 93% (inactive) | 99.9% (inactive) | 87.4% (inactive) | -2.21% (inactive) | 89.6 | 87.4 | 4.42% (inactive) | 4.67% (inactive)
26 | CCOC(=O)c1cccc(NC(=O)CSc2nnc(-c3ccoc3C)n2CCOC)c1 | 102 | 92% (inactive) | 102% (inactive) | 91.6% (inactive) | 89.7% (inactive) | -2.74% (inactive) | 92.4 | 89.7 | -1.45% (inactive) | 0.81% (inactive)
27 | CCN(C1CCCCC1)S(=O)(=O)c1ccc(OC)c(C)c1 | 99 | 108% (inactive) | 99% (inactive) | 91.5% (inactive) | 93.1% (inactive) | 15.7% (inactive) | 77.4 | 93.1 | -7.92% (inactive) | -13% (inactive)
28 | c1ccc2c(c1)Cn1c-2nc2ccccc21 | 114 | 95% (inactive) | 114% (inactive) | 120% (inactive) | 78.4% (inactive) | -1.54% (inactive) | 79.9 | 78.4 | -6.35% (inactive) | 1% (inactive)
29 | N#CC(C(=O)c1ccco1)c1ccccn1 (stereo not given) | 106 | 81% (inactive) | 106% (inactive) | 98.1% (inactive) | 86.1% (inactive) | 4.21% (inactive) | 81.9 | 86.1 | -7.37% (inactive) | 0.67% (inactive)
30 | O=P(O)(O)c1ccccc1OCCOCCOc1ccccc1P(=O)(O)O | 101 | 89.5% (inactive) | 101% (inactive) | 111% (inactive) | 92% (inactive) | 5.91% (inactive) | 86.1 | 92 | -6.08% (inactive) | 0.5% (inactive)
31 | O=S(=O)(c1ccc(F)c(Cl)c1)N1CCCC1 | 100 | 71% (inactive) | 100% (inactive) | 93.9% (inactive) | 92.2% (inactive) | 3.06% (inactive) | 89.2 | 92.2 | -5.68% (inactive) | 0.16% (inactive)
32 | COc1ccccc1OCc1ccc(C(=O)NC(C)(C)C)o1 | 83 | 102% (inactive) | 83% (inactive) | 94.2% (inactive) | 95.4% (inactive) | 14.6% (inactive) | 80.9 | 95.4 | 1.71% (inactive) | -5.82% (inactive)
